Assay results reported in PubChem BioAssay AID504383 (The Scripps Research Institute Molecular Screening Center, 2011).
Hit rate of the full screen: of about 2,500 compounds, about 1,200 (48%) were called active. The set was probably picked from earlier hits. The list shows a part of the results. Values without a mark were called inactive.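 How the source made its calls: active means mean activation above the low control average plus 3 SD, as set in the primary screen (cut at about 12% in these data); inactive means the rest.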

Molecular target: Troponin I, cardiac muscle (Homo sapiens) + Troponin T, cardiac muscle (Homo sapiens) + Troponin C, slow skeletal and cardiac muscles (Homo sapiens) (UniProt P19429+P45379+P63316)
Assay: calcium sensitizers of cardiac thin filaments – biochemical, IANBD-TnC fluorescence, triplicate, confirmation (AID 504383);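 further: 0% = DMSO at 0.472 mM calcium and 100% = DMSO at 2.9 mM calcium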
Settings: IANBD-labeled cardiac RTF, Ca2+ sensitivity fluorescence; at 7.2 µM; active compounds read high; scaled from EC20 to saturating calcium; tested at EC20 calcium, 0.472 mM
How it was run: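 Assay system: labelled regulated thin filaments / Timing: 15 min at 25 °C / Detection: fluorescence intensity of labelled filaments / Measure: fluorescence gain scaled between EC20 and EC100 calcium controls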

Structure (SMILES)	activation
COc1ccc(NC(=O)c2cc(C)on2)cc1OC	6.63%
Cc1oc2c(cc(NS(=O)(=O)c3ccc(C(C)C)cc3)c3ccccc32)c1C(=O)O	9.7%
N#C/C(=C\c1ccccn1)c1nc2ccccc2s1	14.5% (active)
Nc1cccc2c1C(=O)N(c1ccccc1)C2=O	7.13%
COCCN(C(=O)CN1CCCc2ccccc21)c1c(N)n(Cc2ccccc2)c(=O)[nH]c1=O	18.8% (active)
O=C(Nc1ccc(F)cc1F)c1ccc(COc2c(F)c(F)cc(F)c2F)o1	4.6%
CC1(C)CC2CC(C)(CN2C(=S)Nc2ccccc2F)C1 (stereo not drawn)	3.28%
COc1ccc(C2C(C#N)=C(N)N(c3cccnc3)C3=C2C(=O)CCC3)cc1Cn1cc([N+](=O)[O-])cn1 (stereo not drawn)	18.5% (active)
COC(=O)c1ccc(CS(=O)(=O)c2ccc(F)cc2)o1	1.48%
Cc1nc([N+](=O)[O-])c(Br)n1CC(=O)c1ccc2ccccc2c1	10.5%
CCN(CC)c1ccc(/C=C/c2cccc[n+]2C)c(OC)c1	63.4% (active)
CCCCn1c(=O)[nH]c2nc3cc(N)ccc3nc2c1=O	0.26%
CC(=O)c1ccc2c(c1)c(C#N)c1ccccc1[n+]2[O-]	174% (active)
O=C(O)CCNc1cc(N2CCN(C(=O)c3ccco3)CC2)c2noc3c2c1C(=O)c1ccccc1-3	3.54%
CCOC(=O)C(CCCCCCC(NC(C)=O)(C(=O)OCC)C(=O)OCC)(NC(C)=O)C(=O)OCC	9.57%
N=C1/C(=C\c2coc3ccccc3c2=O)C(=O)N=C2SC(c3ccncc3)=NN12	22.9% (active)
CC(=O)NN1C(=O)/C(=C\c2ccc(O)cc2)SC1=S	12.5% (active)
Cc1cc2nc3c(=O)[nH]c(=S)[nH]c3nc2cc1NC(=O)C(F)(F)F	25.4% (active)
COc1ccc(OC)c(/C=C2/Sc3ccccc3C2=O)c1	5.85%
Cc1cccc(/C=C2/SC(=O)N(Cc3ccccc3)C2=O)n1	47.1% (active)
S=C(Nc1cc(Cl)ccc1Oc1ccccc1)N1CCN(c2ccccn2)CC1	102% (active)

Structure (SMILES)	activation
O=C(/C=C/c1cccc(F)c1)Nc1cc(S(=O)(=O)N2CCOCC2)ccc1N1CCCC1	9.19%
CCn1c(SCC(=O)c2ccc(Cl)cc2)nnc1C(C)C	13.2% (active)
O=C(O)C1=C[C@H](c2ccccc2)C[C@H](OCc2ccc(CO)cc2)O1	1.76%
CN1CCc2c(sc3nc(SCC(N)=O)n(-c4ccccc4)c(=O)c23)C1	3.18%
CCCN1CC=C2C(C#N)=C(N)C(C#N)(C#N)C(c3cc(OC)ccc3OC)C2C1 (stereo not drawn)	2.79%
O=C(c1ccccc1)c1ccccc1C(=O)c1ccccc1	12.7% (active)
Cc1ccc(-c2nc(C)sc2CC(=O)O)cc1	28.5% (active)
Cc1cc2nc3c(=O)n(CCc4ccccc4)c(=O)[nH]c3nc2cc1N	17.3% (active)
O=C(c1ccccc1)N1C(=O)C(c2ccccc2)Oc2ccccc21 (stereo not drawn)	1.2%
CCCCN=C1N/C(=C\c2ccco2)C(=O)N1c1ccccc1	370% (active)
Fc1ccc(-c2[nH]ncc2CN(CC2CCC2)CC2CCCO2)c(F)c1 (stereo not drawn)	46.1% (active)
CCOc1cc(C#N)ccc1OCC(=O)N1CCc2ccccc2C1	12.3% (active)
Cc1ccc(N2C3=C(C(=O)CC(C)(C)C3)C(c3cn(C)nc3C)C3=C2CC(C)(C)CC3=O)cc1	35.1% (active)
Cn1cc(/C=C/c2cc[n+](C)cc2)c2cc(Cl)ccc21	3.84%
CCN1/C(=C/C=C/c2oc3ccc(-c4ccccc4)cc3[n+]2CC)Oc2ccc(-c3ccccc3)cc21	6.07%
O=c1[nH]c(-[n+]2ccccc2)c(/C=N/NC([S-])=Nc2ccccc2)s1	8.23%
CCc1ccccc1SCc1noc(C(=O)NCC2CCCO2)c1C(=O)O (stereo not drawn)	10.6%
CCNC(=S)NNC(=O)CCn1cc(C)cn1	6.76%
COc1ccc(/C=N/NC(=O)c2cccnc2)cc1CN1CCOCC1	36.1% (active)
C=CCNC(=O)c1cccc2c1C(=O)c1ccc(N3CCCC3)cc1S2(=O)=O	6.98%
CCCC1C(c2ccccc2)C(C#N)(C#N)C2(C#N)CC1(N)NC2=O (stereo not drawn)	10.5%

Structure (SMILES)	activation
CC(C)(C)OC(=O)NCCCC[C@@H](C(=O)N1CCN(C(=O)OC(C)(C)C)CC1)n1cc(CCC(=O)O)nn1	7.02%
O=C(NCc1ccc(F)cc1)c1cccc2c1C(=O)c1ccc(N3CCC(Cc4ccccc4)CC3)cc1S2(=O)=O	4.35%
O=S(=O)(Nc1nc2ccccc2nc1N1CCN(c2ccccn2)CC1)c1ccc(Cl)cc1	0.27%
O=C(O)c1cc(NCc2ccc(F)cc2)ccc1N1CCOCC1	91.3% (active)
COc1ccccc1NS(=O)(=O)c1cc(C(=O)NCCN2CCOCC2)ccc1Cl	2.55%
N#Cc1c(NC(=O)/C=C/C(=O)O)sc2c1CCN(Cc1ccccc1)C2	13.4% (active)
Cc1ccc(Cl)c2c(N=Nc3ccccc3)c(O)[nH]c12	14.7% (active)
O=C(NCc1ccco1)C1CC(c2c(Cl)cccc2Cl)=NO1 (stereo not drawn)	0.26%
COc1cc(C2C3CN(C)CC=C3C(C#N)=C(N)C2(C#N)C#N)ccc1OC(C)C (stereo not drawn)	49.2% (active)
O=C(C1=C(O)C(=O)N(c2nccs2)C1c1ccccc1)c1cc2ccccc2o1 (stereo not drawn)	5.32%
COc1cc(NC(=O)CSc2ccccc2)c(C(=O)O)cc1OC	23.2% (active)
CN(C)c1ccc(/C=C/C(=O)c2ccc3c(c2)OCO3)cc1	11%
Cc1cc(-c2ccccc2C(=O)NC2CCCCC2)on1	6.39%
CC1(c2ccc(OC(F)F)cc2)NC(=O)N(CC(=O)Nc2ccc(F)cc2)C1=O (stereo not drawn)	1.92%
c1ccc(Cn2c(-c3ccccc3)nc3nc4ccccc4nc32)cc1	32.2% (active)
O=C(O)c1ccccc1CSc1nnnn1-c1ccccc1	51.1% (active)
COc1ccc(O)c(/C=C2/SC(=S)N(Cc3ccccc3)C2=O)c1	0.43%
N#C/C(=C(/O)COC(=O)c1ccccc1O)c1nc2ccccc2s1	5.53%
Cc1ccc(C)c(N2CCN(C(=O)CN3C(=S)NC(C)(C)CC3C)CC2)c1 (stereo not drawn)	42.4% (active)
CC[n+]1ccc(/C=C/c2c[nH]c3ccccc23)cc1	167% (active)
CCc1ccccc1NC(=O)COc1ccc2c(=O)c(Oc3cc(C)ccc3C)coc2c1	2310% (active)
